Reference: ChEMBL document CHEMBL5653613 (Mol Cancer Ther, 2013)
The source made the active and inactive calls. No cut-off for these calls is given here.

What was measured:
[1] = target: Macrophage-stimulating protein receptor (Homo sapiens, UniProt Q04912); assay: Inhibition of RON (unknown origin)
[2] = target: Hepatocyte growth factor receptor (Homo sapiens, UniProt P08581); assay: Inhibition of MET (unknown origin)
[3] = system: T47D; assay: Induction of polyploidy in human T47D cells at 5 uM incubated for 72 hrs by microscopic analysis; type: functional, cell-based
Outline: (§1)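 Cells stained with Hema-3 and photographed under a light microscope with CCD camera. Polyploid cells scored as percent of the population.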

[4] = system: MCF7; assay: Induction of polyploidy in human MCF7 cells at 5 uM incubated for 72 hrs by microscopic analysis; type: functional, cell-based; outline: as §1
[5] = system: ZR-75-1; assay: Induction of polyploidy in human ZR-75-1 cells at 5 uM incubated for 72 hrs by microscopic analysis; type: functional, cell-based; outline: as §1
[6] = system: T47D; assay: Induction of cell cycle arrest in human T47D cells at 5 umol/L preincubated for 24 hrs followed by extensive compound washout and subsequent culturing in compound-free media measured for 60 to 120 mins by immunofluorescence staining based analysis; type: functional; conditions: dose 5.0 µmol/L
Outline: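 T-47D cells were treated at 37°C with 5 µmol/L for 24 h, washed extensively, then cultured in DMEM with 10% FBS for 30, 60 and 120 min. α- and γ-tubulin were detected by immunofluorescence with DAPI, imaged at 400×. The control was a 24 h preincubation with 5 µmol/L RO-3306. One of 2 experiments.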

[7] = system: T47D; assay: Cytotoxicity against human T47D cells assessed as inhibition of cell viability incubated for 72 hrs by MTS assay; type: functional, cell-based
Outline: (§2)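 Untreated cells were seeded at 5,000 cells/well in 96-well plates and run as the control. They were exposed in triplicate for 72 h to graded doxorubicin, bleomycin, cisplatin, paclitaxel or methotrexate (nmol/L range). Viability was read by MTS assay and IC50 was calculated.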

[8] = system: ZR-75-1; assay: Cytotoxicity against human ZR-75-1 cells assessed as inhibition of cell viability incubated for 72 hrs by MTS assay; type: functional, cell-based; outline: as §2

Sequence of Hepatocyte growth factor receptor (P08581 whole entry): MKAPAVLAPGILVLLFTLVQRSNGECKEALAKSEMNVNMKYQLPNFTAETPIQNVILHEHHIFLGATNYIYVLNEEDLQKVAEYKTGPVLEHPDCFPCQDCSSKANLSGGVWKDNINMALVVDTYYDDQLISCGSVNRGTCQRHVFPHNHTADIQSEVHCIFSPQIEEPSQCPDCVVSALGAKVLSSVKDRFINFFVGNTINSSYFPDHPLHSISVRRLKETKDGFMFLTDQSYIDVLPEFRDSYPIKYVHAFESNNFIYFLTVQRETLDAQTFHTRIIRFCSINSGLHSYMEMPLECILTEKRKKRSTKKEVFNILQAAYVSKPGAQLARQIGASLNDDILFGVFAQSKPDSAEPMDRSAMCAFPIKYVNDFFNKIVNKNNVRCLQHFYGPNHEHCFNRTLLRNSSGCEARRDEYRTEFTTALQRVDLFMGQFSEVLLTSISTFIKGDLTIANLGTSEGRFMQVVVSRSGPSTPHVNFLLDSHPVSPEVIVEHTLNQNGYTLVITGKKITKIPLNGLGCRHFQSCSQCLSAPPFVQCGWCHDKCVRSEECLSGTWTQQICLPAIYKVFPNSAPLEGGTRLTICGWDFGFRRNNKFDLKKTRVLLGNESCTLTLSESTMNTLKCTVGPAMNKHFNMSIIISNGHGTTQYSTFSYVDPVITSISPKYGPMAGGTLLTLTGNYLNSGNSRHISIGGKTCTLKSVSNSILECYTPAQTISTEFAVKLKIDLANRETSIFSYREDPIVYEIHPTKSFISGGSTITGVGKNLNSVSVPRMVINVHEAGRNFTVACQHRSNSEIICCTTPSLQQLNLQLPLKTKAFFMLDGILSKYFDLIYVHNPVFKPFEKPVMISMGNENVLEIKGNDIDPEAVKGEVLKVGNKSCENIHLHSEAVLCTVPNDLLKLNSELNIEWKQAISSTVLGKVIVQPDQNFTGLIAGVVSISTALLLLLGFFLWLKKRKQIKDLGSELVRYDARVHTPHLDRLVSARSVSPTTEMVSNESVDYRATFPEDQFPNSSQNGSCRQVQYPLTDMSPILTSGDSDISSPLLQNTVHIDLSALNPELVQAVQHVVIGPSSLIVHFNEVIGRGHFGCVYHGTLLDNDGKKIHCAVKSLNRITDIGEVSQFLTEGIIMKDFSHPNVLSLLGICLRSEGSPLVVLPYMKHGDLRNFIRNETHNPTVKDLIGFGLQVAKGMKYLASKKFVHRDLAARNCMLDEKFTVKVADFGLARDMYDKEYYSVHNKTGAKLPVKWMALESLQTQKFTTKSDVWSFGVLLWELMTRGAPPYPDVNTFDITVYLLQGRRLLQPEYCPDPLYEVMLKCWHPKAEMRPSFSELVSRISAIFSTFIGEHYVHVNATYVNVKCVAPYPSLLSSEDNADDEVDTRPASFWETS
Sequence of Macrophage-stimulating protein receptor (Q04912 25-304 limits assumed): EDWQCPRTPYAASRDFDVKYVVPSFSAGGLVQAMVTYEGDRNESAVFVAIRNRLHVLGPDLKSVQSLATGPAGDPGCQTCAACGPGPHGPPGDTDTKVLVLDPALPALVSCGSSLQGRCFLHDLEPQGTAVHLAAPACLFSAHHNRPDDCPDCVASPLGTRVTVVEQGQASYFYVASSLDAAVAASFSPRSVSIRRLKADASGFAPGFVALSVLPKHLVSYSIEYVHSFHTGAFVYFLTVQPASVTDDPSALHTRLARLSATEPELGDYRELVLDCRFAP
Sequence of Macrophage-stimulating protein receptor (Q04912 310-1400 limits assumed): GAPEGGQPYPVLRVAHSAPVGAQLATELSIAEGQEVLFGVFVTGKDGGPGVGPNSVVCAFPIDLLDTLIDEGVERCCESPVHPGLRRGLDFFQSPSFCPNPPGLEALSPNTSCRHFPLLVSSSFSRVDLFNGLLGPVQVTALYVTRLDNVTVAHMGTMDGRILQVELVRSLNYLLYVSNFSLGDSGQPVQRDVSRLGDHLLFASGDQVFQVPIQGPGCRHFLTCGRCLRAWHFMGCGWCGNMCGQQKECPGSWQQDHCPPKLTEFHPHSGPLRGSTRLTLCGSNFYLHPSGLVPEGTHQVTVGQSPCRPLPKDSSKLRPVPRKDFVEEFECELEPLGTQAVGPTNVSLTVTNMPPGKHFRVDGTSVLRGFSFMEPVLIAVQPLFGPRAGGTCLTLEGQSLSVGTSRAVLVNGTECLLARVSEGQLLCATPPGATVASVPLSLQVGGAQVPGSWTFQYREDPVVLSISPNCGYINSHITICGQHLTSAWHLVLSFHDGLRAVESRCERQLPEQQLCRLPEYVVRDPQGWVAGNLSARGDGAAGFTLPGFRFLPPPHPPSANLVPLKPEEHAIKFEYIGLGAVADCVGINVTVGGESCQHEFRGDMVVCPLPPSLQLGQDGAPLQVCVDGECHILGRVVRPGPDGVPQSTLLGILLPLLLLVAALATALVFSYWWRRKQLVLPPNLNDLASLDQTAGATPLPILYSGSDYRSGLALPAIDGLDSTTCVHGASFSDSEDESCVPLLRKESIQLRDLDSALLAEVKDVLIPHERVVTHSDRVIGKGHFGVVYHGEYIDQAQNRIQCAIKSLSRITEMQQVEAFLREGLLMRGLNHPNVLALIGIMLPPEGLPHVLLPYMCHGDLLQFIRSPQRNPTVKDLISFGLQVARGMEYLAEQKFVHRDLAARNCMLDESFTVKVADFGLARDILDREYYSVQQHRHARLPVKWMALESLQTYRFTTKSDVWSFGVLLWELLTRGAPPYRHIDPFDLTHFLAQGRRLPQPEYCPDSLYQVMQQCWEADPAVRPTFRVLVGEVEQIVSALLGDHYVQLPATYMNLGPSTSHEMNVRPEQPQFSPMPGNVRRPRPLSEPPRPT

`COc1ccc2c(Oc3ccc(NC(=O)c4c(C)n(CC(C)(C)O)n(-c5ccccc5)c4=O)cc3F)ccnc2c1` was tested, and the IC50 [1] was 9 nM, the IC50 [2] was 4 nM and the Activity [3] was “inactive”. For the same compound, the Activity [4] was “inactive” and the Activity [5] was “inactive”.

In the case of `Cc1[nH]c(/C=C2\C(=O)Nc3ccc(S(=O)(=O)Cc4c(Cl)cccc4Cl)cc32)c(C)c1C(=O)N1CCC[C@@H]1CN1CCCC1`, the Activity [3] is reported as “inactive”, the Activity [4] is reported as “inactive” and the Activity [5] is reported as “inactive”.

In the case of `O=C1N=C(NCc2cccs2)S/C1=C\c1ccc2ncccc2c1`, the Activity [6] is reported as “inactive”.

`COc1cccc2c1C(=O)c1c(O)c3c(c(O)c1C2=O)C[C@@](O)(C(=O)CO)C[C@@H]3O[C@H]1C[C@H](N)[C@H](O)[C@H](C)O1` [DOXORUBICIN] was tested, and the IC50 ([7]; Homo sapiens, T47D, 72 h) was 264 nM and the IC50 ([8]; Homo sapiens, ZR-75-1, 72 h) was 453 nM.

`CN(Cc1cnc2nc(N)nc(N)c2n1)c1ccc(C(=O)N[C@@H](CCC(=O)O)C(=O)O)cc1` [METHOTREXATE] was tested, and the IC50 ([7]; Homo sapiens, T47D, 72 h) was 64.4 nM and the IC50 ([8]; Homo sapiens, ZR-75-1, 72 h) was 66 nM.

`CC(=O)O[C@H]1C(=O)[C@@]2(C)[C@H]([C@H](OC(=O)c3ccccc3)[C@]3(O)C[C@H](OC(=O)[C@H](O)[C@@H](NC(=O)c4ccccc4)c4ccccc4)C(C)=C1C3(C)C)[C@]1(OC(C)=O)CO[C@@H]1C[C@@H]2O` [PACLITAXEL] gave an IC50 ([7]; Homo sapiens, T47D, 72 h) of 4 nM and an IC50 ([8]; Homo sapiens, ZR-75-1, 72 h) of 6.2 nM.

For BLEOMYCIN, the IC50 ([7]; t47d) was 129 nM and the IC50 ([8]; zr-75-1) was 165 nM.
